In ChEMBL document CHEMBL1157882, “Novel 2-[(benzylamino)methyl]pyrrolidine-3,4-diol derivatives as alpha-mannosidase inhibitors and with antitumor activities against hematological and solid malignancies” (Bioorg Med Chem, 2010):
Activity calls are given as the source filed them. No cut-off for these calls is given here.

Experiments:
[1] = Cytotoxicity in human multiple myeloma cells assessed as late apoptotic/necrotic cells at 50 uM after 24 hrs by annexin V/propidium iodide staining based flow cytometry (reference value: 9.1%); format: functional, Multiple myeloma cell
[2] = Cytotoxicity in human B-CLL assessed as early apoptotic cells at 100 uM after 24 hrs by annexin V/propidium iodide staining based flow cytometry (reference value: 3.6 to 20.2%); format: functional
SK-BR-3 [3] = assay: Increase in CDKN1C mRNA level in human SKBR3 cells at 50 uM after 12 hrs by TLDA; format: functional, cell-based
How it was run: (§1)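 SKBR3 and MCF7 cells seeded at 2 × 10⁵ per well, treated 12 h with 50 µM compound (DMSO stock); total RNA extracted, cDNA made with random hexamers, gene expression profiled by TaqMan low-density arrays (qPCR, duplicate per gene). Normalised to RPLP0; fold change versus DMSO vehicle-treated cells, calculated as 2^-ΔΔCT.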

A549 [4] = assay: Cytotoxicity against human A549 cells after 72 hrs by colorimetric assay; format: functional, cell-based; conditions: Homo sapiens, A549, 72 h; read-out: IC50
How it was run: (§2)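 Cells grown in McCoy's medium (adherent lines) or RPMI-1640 (U266), each with 10% FBS, L-glutamine and antibiotics, at 37 °C in 5% CO₂. Compound dissolved as a 100 mM DMSO stock, final DMSO ≤0.4%. Cells were exposed for 72 h across a 10^-2 to 400 µM range. Viability was read by CellTiter 96 Aqueous (2–4 h incubation, absorbance 490 nm). Triplicate wells; IC50 from curve fitting.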

[5] = target: Glucoamylase (Aspergillus niger) (UniProt P69328); assay: Inhibition of amyloglucosidase from Aspergillus niger at 1 mM at pH 5
How it was run: (§3)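 Glycosidase panel of commercial enzymes assayed at each enzyme's optimal pH with compound at 1 mM; percentage inhibition of enzyme activity calculated.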

[6] = Inhibition of alpha-mannosidase from jack bean at pH 5; design: species or system Canavalia ensiformis
SK-BR-3 [7] = assay: Cell cycle arrest in human SKBR3 cells by accumulation of cells at G2/M phase at 100 uM after 48 hrs by propidium iodide-staining based flow cytometry (reference value: 16%); format: functional
[8] = Cytotoxicity in human multiple myeloma cells assessed as pre-necrotic cells at 200 uM after 24 hrs by annexin V/propidium iodide staining based flow cytometry (reference value: 42.1%); format: functional, Multiple myeloma cell
MCF7 [9] = assay: Decrease in CDC25 mRNA level in human MCF7 cells at 50 uM after 12 hrs by TLDA; format: functional, cell-based
How it was run: (§4)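 SKBR3 or MCF7 cells, 2×10⁵/well, treated with 50 µM for 12 h. Total RNA was column-purified and reverse-transcribed with random hexamers, then assayed on TaqMan low-density arrays. Expression was normalised to RPLP0, with fold change versus DMSO-vehicle cells calculated as 2^-ΔΔCT. Q-PCR run in duplicate per gene.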

[10] = Cytotoxicity in human B-CLL assessed as viable cells at 100 uM after 24 hrs by annexin V/propidium iodide staining based flow cytometry (reference value: 65.8 to 78%); format: functional; conditions: read-out: Activity
[11] = Cytotoxicity in human B-CLL assessed as pre-necrotic cells at 200 uM after 24 hrs by annexin V/propidium iodide staining based flow cytometry (reference value: 1.3 to 3.7%); format: functional
Oryza sativa = assay: Inhibition of alpha-glucosidase from rice at 1 mM at pH 4; how it was run: as §3
U-266 = assay: Cytotoxicity against human U266 cells after 72 hrs by colorimetric assay; format: functional, cell-based; conditions: Homo sapiens, U-266, 72 h; read-out: IC50; how it was run: as §2
SK-BR-3 [12] = assay: Cell cycle arrest in human SKBR3 cells by accumulation of cells at G2/M phase at 200 uM after 48 hrs by propidium iodide-staining based flow cytometry (reference value: 16%); format: functional
A549 [13] = assay: Cytotoxicity against human A549 cells after 72 hrs by colorimetric assay in presence of antioxidant N-acetyl-cysteine; format: functional, cell-based
Bos taurus = organism: Bos taurus; assay: Inhibition of beta-N-acetylglucosaminidase from bovine kidney at pH 4; design: concentration or dose not given beside the values; conditions: concentration not given here
[14] = target: Beta-galactosidase (Escherichia coli) (UniProt Q8VNN2); assay: Inhibition of beta-galactosidase from Escherichia coli at 1 mM at pH 7; how it was run: as §3
[15] = Cytotoxicity in human multiple myeloma cells assessed as early apoptotic cells at 50 uM after 24 hrs by annexin V/propidium iodide staining based flow cytometry (reference value: 0.1%); format: functional, Multiple myeloma cell
[16] = Cytotoxicity in human B-CLL assessed as late apoptotic/necrotic cells at 50 uM after 24 hrs by annexin V/propidium iodide staining based flow cytometry (reference value: 10 to 14.7%); format: functional
MCF7 [17] = assay: Decrease in ID1 mRNA level in human MCF7 cells at 50 uM after 12 hrs by TLDA; format: functional, cell-based; how it was run: as §4
Helix pomatia = assay: Inhibition of beta-mannosidase from snail at pH 4; design: concentration or dose not given beside the values; conditions: concentration not given here
[18] = Cytotoxicity in human multiple myeloma cells assessed as late apoptotic/necrotic cells at 100 uM after 24 hrs by annexin V/propidium iodide staining based flow cytometry (reference value: 9.1%); format: functional, Multiple myeloma cell
MCF7 [19] = assay: Increase in CDKN1C mRNA level in human MCF7 cells at 50 uM after 12 hrs by TLDA; format: functional, cell-based; how it was run: as §1
[20] = target: Alpha-galactosidase (Coffea arabica) (UniProt Q42656); assay: Inhibition of alpha-galactosidase from coffee beans at 1 mM at pH 6; how it was run: as §3
BT-474 = assay: Cytotoxicity against human BT474 cells after 72 hrs by colorimetric assay; format: functional, cell-based; conditions: Homo sapiens, BT-474, 72 h; read-out: IC50; how it was run: as §2
[21] = target: T1, Tissue alpha-L-fucosidase (Bos taurus) (UniProt Q2KIM0); assay: Inhibition of alpha-L-fucosidase from bovine kidney at 1 mM at pH 6; how it was run: as §3
T1 sequence (whole entry): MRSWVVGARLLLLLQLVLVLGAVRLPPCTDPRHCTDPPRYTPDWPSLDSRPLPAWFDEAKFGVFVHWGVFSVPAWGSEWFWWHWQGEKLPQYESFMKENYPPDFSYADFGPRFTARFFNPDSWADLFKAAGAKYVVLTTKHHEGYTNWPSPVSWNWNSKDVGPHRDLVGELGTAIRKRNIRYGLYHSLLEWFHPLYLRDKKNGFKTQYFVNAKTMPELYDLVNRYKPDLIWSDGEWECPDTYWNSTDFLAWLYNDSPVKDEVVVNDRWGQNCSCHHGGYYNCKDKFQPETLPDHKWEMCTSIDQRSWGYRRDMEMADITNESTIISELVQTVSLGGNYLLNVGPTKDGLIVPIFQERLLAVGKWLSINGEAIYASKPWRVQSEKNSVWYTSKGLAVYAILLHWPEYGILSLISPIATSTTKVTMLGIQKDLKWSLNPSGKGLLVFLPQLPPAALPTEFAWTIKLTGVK

A549 [22] = assay: Cytotoxicity against human A549 cells after 72 hrs by colorimetric assay in presence of pan-caspase inhibitor zVAD-fmk; format: functional, cell-based
MCF7 [23] = assay: Cytotoxicity against human MCF7 cells after 72 hrs by colorimetric assay; format: functional, cell-based; conditions: Homo sapiens, MCF7, 72 h; read-out: IC50; how it was run: as §2
[24] = Cytotoxicity in human multiple myeloma cells assessed as pre-necrotic cells at 100 uM after 24 hrs by annexin V/propidium iodide staining based flow cytometry (reference value: 42.1%); format: functional, Multiple myeloma cell
MCF7 [25] = assay: Decrease in cyclinE1 mRNA level in human MCF7 cells at 50 uM after 12 hrs by TLDA; format: functional, cell-based; how it was run: as §1

Sequence of Alpha-galactosidase (Coffea arabica) (Q42656 16-378 limits assumed): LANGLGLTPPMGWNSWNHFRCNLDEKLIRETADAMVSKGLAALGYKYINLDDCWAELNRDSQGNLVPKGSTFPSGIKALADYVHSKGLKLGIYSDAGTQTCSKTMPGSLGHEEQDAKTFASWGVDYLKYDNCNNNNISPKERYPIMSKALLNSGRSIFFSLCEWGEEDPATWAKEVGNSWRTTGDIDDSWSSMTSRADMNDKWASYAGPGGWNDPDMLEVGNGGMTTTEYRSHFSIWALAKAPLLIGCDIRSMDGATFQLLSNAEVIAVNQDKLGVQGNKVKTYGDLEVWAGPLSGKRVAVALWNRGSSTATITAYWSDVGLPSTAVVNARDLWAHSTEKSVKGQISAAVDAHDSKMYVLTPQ
Sequence of Beta-galactosidase (Escherichia coli) (Q8VNN2 whole entry, looked up): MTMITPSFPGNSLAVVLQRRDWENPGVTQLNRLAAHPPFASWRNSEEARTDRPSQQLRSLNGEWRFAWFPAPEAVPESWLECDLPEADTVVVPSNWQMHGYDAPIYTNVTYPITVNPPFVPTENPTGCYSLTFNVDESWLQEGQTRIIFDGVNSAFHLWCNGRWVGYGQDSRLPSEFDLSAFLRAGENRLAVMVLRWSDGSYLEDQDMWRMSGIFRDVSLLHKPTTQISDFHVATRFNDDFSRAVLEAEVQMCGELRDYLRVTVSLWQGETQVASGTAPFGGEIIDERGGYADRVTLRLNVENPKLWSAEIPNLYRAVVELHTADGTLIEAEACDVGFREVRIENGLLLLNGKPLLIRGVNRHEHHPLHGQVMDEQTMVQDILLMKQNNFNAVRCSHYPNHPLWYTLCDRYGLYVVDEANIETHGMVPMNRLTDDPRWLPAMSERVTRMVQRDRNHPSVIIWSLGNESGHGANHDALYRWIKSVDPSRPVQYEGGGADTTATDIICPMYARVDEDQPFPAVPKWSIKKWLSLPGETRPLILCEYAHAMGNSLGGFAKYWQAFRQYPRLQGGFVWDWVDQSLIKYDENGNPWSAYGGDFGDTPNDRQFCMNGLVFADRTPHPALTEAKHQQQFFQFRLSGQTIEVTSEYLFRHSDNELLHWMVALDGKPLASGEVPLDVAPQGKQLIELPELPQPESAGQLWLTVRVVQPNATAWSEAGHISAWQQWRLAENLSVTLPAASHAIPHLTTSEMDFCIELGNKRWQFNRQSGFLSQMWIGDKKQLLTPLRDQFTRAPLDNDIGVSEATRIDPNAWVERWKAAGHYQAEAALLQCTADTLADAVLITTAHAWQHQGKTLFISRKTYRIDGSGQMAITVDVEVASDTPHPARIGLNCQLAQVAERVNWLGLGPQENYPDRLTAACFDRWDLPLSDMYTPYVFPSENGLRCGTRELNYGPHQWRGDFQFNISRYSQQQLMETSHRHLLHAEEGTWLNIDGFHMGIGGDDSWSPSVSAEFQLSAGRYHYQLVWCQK
Sequence of Glucoamylase (Aspergillus niger) (P69328 whole entry): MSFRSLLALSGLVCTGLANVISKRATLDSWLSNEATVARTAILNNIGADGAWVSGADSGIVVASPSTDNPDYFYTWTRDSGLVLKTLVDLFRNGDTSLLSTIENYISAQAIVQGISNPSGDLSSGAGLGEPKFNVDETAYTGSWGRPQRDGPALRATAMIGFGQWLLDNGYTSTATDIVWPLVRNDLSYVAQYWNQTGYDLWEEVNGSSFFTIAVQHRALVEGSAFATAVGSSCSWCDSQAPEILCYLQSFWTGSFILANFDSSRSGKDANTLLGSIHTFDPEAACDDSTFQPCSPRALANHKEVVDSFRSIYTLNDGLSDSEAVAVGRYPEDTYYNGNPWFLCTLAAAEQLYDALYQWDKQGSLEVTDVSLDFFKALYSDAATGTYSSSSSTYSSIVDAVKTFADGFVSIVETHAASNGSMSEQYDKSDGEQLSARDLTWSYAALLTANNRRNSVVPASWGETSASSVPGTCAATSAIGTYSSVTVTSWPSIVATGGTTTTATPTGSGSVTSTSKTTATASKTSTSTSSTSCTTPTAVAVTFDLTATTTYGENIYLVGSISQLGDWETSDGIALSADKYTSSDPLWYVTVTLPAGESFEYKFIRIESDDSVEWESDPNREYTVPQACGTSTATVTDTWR

inhibition [5]: < 10%
IC50 [6]: 5 µM
Ki [6]: 2.7 µM
inhibition (Oryza sativa): < 10%
inhibition (Bos taurus): < 10%
inhibition [14]: < 10%
inhibition (Helix pomatia): < 10%
inhibition [20]: < 10%
inhibition [21]: < 10%
SMILES: OC[C@H](NC[C@H]1NC[C@H](O)[C@@H]1O)c1ccc(-c2ccc(C(F)(F)F)cc2)cc1
Activity [1]: 37.9%
Activity [2]: 2.7%
Activity (SK-BR-3 [3]): Active
IC50 (A549 [4]): 152 µM
Activity (SK-BR-3 [7]): 43%
Activity [8]: 21.3%
Activity (MCF7 [9]): Active
viability at 100 µM [10]: 5.1%
Activity [11]: 0.5%
IC50 (U-266): 50 µM
Activity (SK-BR-3 [12]): 42%
Activity (A549 [13]): Active
Activity [15]: 2.3%
Activity [16]: 10.1%
Activity (MCF7 [17]): Active
Activity [18]: 52.6%
Activity (MCF7 [19]): Active
IC50 (BT-474): 93 µM
Activity (A549 [22]): Active
IC50 (MCF7 [23]): 77 µM
Activity [24]: 17%
Activity (MCF7 [25]): Active
